Experimental data reported in ChEMBL document CHEMBL1133533 (J Med Chem, 2000).

Key:
D(1A) dopamine receptor [1] = target: T1, D(1A) dopamine receptor (Bos taurus, UniProt Q95136); experiment: Binding affinity against Dopamine receptor D1 from bovine striatal membranes using [3H]SCH-23390 as radioligand
Procedure, shortened: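 Bovine striatal membranes, 25 µg protein/tube, competing against [3H]SCH 23390 (Kd 0.27-0.32 nM). Eight concentrations in triplicate, 2-4 independent experiments. Sigmoid nonlinear fit gives IC50, converted to Ki by Cheng-Prusoff; reported as mean ± SEM.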

D(3) dopamine receptor = D(3) dopamine receptor (Homo sapiens, UniProt P35462); experiment: Displacement of [3H]spiperone from human Dopamine receptor D3 expressed in CHO cells; format: cell-based
Procedure, shortened: (§1)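 Membranes from CHO cells stably expressing human D2short, D3 or D4.4 receptor, 5-25 µg protein/tube, competing against [3H]spiperone. Eight concentrations in triplicate, 2-4 independent experiments. Sigmoid nonlinear fit gives IC50, converted to Ki by Cheng-Prusoff; reported as mean ± SEM; Hill slopes fit a one-site model.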

D(2) dopamine receptor [2] = target: T2, D(2) dopamine receptor (Homo sapiens, UniProt P14416); experiment: Displacement of [3H]spiperone from human Dopamine receptor D2S expressed in CHO cells; format: cell-based; procedure, shortened: as §1
D(2) dopamine receptor [3] = target: T2, D(2) dopamine receptor; experiment: Displacement of [3H]spiperone from human Dopamine receptor D2L expressed in CHO cells; format: cell-based
D(4) dopamine receptor [4] = target: T3, D(4) dopamine receptor (Homo sapiens, UniProt P21917); experiment: Displacement of [3H]spiperone from human Dopamine receptor D4.4 expressed in CHO cells; format: cell-based; procedure, shortened: as §1
T3 sequence (P21917 whole entry): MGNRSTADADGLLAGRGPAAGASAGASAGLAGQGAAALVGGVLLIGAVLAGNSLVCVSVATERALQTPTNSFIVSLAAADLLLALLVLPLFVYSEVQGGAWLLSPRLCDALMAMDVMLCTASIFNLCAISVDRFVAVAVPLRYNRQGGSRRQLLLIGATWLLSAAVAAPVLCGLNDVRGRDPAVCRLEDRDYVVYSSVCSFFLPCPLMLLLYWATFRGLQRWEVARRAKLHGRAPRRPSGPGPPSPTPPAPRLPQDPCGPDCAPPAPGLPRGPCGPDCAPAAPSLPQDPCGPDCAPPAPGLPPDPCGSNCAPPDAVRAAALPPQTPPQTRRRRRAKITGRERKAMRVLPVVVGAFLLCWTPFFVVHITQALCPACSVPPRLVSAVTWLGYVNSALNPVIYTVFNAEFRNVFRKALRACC

D(1A) dopamine receptor [5] = target: T1, D(1A) dopamine receptor; experiment: Displacement of [3H]SCH-23390 from Dopamine receptor D1 of bovine striatal membranes
[6] = target: T4, D(4) dopamine receptor (Homo sapiens) (UniProt P21917); experiment: Agonistic effect was measured by the stimulation of mitogenesis at dopamine D4.2 receptor; format: functional
T4 sequence (whole entry): T3 sequence (P21917 whole entry)
Procedure, shortened: (§2)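 CHO10001A cells stably expressing human D4.2 receptor, seeded at 10 000 cells/well and grown 75 h in medium with 10% FCS. Cells rinsed with serum-free medium, then given seven concentrations (final 0.001-1000 nM) for 16-18 h. [3H]thymidine 0.25 µCi/well added for 2 h at 37 °C, then filter harvest and counting. Quadruplicates, 6 experiments, normalized mean curve; EC50 from mean curves.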

D(4) dopamine receptor [7] = target: T3, D(4) dopamine receptor; experiment: (§3) Effective dose was measured by the stimulation of mitogenesis at dopamine D4.2 receptor; format: functional; procedure, shortened: as §2
[8] = target: T4, D(4) dopamine receptor (Homo sapiens); experiment: as §3; format: functional; procedure, shortened: as §2

D(3) dopamine receptor, sequence (P35462 whole entry): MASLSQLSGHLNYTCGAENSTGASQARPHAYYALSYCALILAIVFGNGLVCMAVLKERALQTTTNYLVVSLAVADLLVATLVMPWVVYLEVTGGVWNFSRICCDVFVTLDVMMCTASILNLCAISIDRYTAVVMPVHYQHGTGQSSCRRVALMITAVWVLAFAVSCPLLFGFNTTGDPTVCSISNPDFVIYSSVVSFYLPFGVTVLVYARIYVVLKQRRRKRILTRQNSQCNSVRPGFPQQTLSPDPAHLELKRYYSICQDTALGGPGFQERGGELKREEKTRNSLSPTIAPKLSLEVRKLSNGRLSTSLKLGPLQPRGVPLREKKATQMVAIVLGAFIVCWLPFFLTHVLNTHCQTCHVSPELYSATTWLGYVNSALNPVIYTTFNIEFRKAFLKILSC
T1 sequence (Q95136 whole entry): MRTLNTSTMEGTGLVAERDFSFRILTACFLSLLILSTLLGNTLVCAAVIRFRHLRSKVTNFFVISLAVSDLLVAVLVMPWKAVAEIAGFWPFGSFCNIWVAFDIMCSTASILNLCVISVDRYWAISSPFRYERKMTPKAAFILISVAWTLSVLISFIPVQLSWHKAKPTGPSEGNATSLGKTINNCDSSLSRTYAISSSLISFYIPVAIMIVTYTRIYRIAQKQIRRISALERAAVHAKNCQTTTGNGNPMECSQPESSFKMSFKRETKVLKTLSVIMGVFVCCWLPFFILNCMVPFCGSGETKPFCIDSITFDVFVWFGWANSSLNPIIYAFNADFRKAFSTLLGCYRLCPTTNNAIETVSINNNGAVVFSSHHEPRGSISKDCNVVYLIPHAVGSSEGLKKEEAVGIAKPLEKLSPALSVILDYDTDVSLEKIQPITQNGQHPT
T2 sequence (P14416 whole entry): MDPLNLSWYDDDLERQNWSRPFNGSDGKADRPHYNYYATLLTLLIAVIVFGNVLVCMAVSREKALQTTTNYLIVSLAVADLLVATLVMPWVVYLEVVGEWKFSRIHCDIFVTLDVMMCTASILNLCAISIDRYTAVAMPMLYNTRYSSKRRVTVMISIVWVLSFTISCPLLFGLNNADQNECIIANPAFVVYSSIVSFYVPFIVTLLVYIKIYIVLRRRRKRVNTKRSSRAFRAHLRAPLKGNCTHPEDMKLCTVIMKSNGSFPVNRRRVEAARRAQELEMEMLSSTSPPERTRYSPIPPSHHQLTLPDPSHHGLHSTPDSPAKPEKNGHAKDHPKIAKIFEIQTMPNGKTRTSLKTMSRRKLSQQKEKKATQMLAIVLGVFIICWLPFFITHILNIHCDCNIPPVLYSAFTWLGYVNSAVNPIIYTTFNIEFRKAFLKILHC

Compound | Ki (D(1A) dopamine receptor [1]) [nM] | Ki (D(3) dopamine receptor) [nM] | Ki (D(2) dopamine receptor [2]) [nM] | Ki (D(2) dopamine receptor [3]) [nM] | Ki (D(4) dopamine receptor [4]) [nM] | Ki (D(1A) dopamine receptor [5]) [nM] | Effect [6] [%] | EC50 (D(4) dopamine receptor [7]) [nM] | ED50 [8] [nM]
N#Cc1ccc2[nH]c(CN3CCN(c4ccc(Cl)c(Cl)c4)CC3)cc2c1 | 11000 | 20000 | 36000 | 43000 | 7.5 |  |  |  | 
N#Cc1ccc2[nH]cc(CN3CCN(c4ccc(F)cc4)CC3)c2c1 |  | 5200 | 1800 | 2400 | 110 | 490 |  |  | 
N#Cc1ccc2cc(CN3CCN(c4ccccc4)CC3)[nH]c2c1 | 5300 | 3100 | 2500 | 5600 | 3.6 |  |  |  | 
N#Cc1ccc2[nH]c(CN3CCN(c4ccc(Cl)cc4)CC3)cc2c1 | 5300 | 13000 | 7600 | 7900 | 2.1 |  |  |  | 
N#Cc1ccc2[nH]cc(CN3CCN(c4ccc(Cl)cc4)CC3)c2c1 |  | 6400 | 2600 | 4300 | 29 | 550 |  |  | 
N#Cc1ccc2[nH]cc(CN3CCN(c4ccccc4)CC3)c2c1 |  | 4400 | 3500 | 34000 | 50 | 3000 |  |  | 
N#Cc1ccc2cc(CN3CCN(c4ccccc4Cl)CC3)[nH]c2c1 | 1900 | 920 |  |  | 3.4 |  |  |  | 
N#Cc1ccc2[nH]c(CN3CCN(c4ccccc4Cl)CC3)cc2c1 |  | 1700 | 950 | 2300 | 1.4 | 7500 |  |  | 
N#Cc1ccc2[nH]c(CN3CCN(c4ccc(F)cc4)CC3)cc2c1 | 8600 | 15000 | 19000 | 28000 | 1 |  | 30 | 9.4 | 
N#Cc1ccc2[nH]cc(CN3CCN(c4ccc(Cl)c(Cl)c4)CC3)c2c1 |  | 870 | 480 | 790 | 22 | 450 |  |  | 
N#Cc1ccc2[nH]cc(CN3CCN(c4ccccc4Cl)CC3)c2c1 |  | 550 | 540 | 1400 | 17 | 510 |  |  | 
N#Cc1ccc2cc(CN3CCN(c4ccc(Cl)c(Cl)c4)CC3)[nH]c2c1 | 880 | 33000 | 1400 | 2000 | 9 |  |  |  | 
N#Cc1ccc2[nH]c(CN3CCN(c4ccccc4)CC3)cc2c1 |  | 1700 | 290 | 3100 | 0.52 | 13000 | 35 |  | 1.5
